Measured values of several laboratories.
Protocols differ between the studies behind these lines.
Target: Serine/threonine-protein kinase 4 (STK4, Homo sapiens, UniProt Q13043)
One construct used (Q13043 1-487): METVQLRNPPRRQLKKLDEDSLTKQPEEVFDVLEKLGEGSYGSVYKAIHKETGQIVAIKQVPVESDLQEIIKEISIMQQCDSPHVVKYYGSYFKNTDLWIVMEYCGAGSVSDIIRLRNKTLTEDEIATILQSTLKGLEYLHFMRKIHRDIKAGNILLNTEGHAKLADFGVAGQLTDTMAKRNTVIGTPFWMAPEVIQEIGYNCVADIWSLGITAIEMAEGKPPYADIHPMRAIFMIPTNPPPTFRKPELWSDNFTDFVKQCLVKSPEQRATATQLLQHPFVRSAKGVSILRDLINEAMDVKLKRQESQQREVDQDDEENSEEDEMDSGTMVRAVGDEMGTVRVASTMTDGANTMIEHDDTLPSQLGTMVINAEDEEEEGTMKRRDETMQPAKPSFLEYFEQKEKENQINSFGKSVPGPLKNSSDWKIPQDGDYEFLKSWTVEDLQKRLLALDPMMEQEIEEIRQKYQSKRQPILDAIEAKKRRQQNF

SMILES | assay | setting | quantity | result
Clc1cccc(-c2c[nH]c3nccc(N4CCOCC4)c23)c1 | thermal stability, DSF | 20 µM | ΔTm | > 8 °C
Nc1ncc(-c2nc(N3CCOCC3)nc(N3CCOCC3)n2)c(C(F)F)n1 | binding, competition with immobilised ligand | 10 µM | remaining binding | 86%
CC(C)(C)c1cc(C=C(C#N)C#N)cc(Br)c1O | enzyme activity, inhibitor | 0.5 µM | remaining activity | 90.5%
C#Cc1n[nH]c2c(-c3cn(C(C)c4ccccn4)c(=O)[nH]c3=O)cc(F)cc12 (stereo not drawn) | enzyme activity, inhibitor | 1 µM | inhibition | 3.7%
NC(=O)c1cccc(-c2c[nH]c3ncnc(N4CCOCC4)c23)c1 | thermal stability, DSF | 20 µM | ΔTm | > 8 °C
COc1ncccc1-c1cnn2ccc(N3CCN(C(=O)OC(C)C)CC3)nc12 | binding, competition with immobilised ligand | 1 µM | remaining binding | 40%
Cc1nn(C)cc1-c1nc2c(N3CCN(Cc4ccc(Cl)cc4)CC3)c(Cl)cnc2[nH]1 | binding, competition with immobilised ligand | 1 µM | remaining binding | 100%
Cn1cc(-c2cccc(N3CCc4c(sc5c4CC(C)(C)C5)C3=O)c2CO)cc(Nc2ccncn2)c1=O | enzyme activity, inhibitor | 1 µM | inhibition | -4%
C#Cc1n[nH]c2c(-c3cn([C@@H](C)c4ccccc4)c(=O)[nH]c3=O)cc(F)cc12 | enzyme activity, inhibitor | 0.1 µM | inhibition | -0.9%
Cn1cc(-c2cc(F)cc(N3CCn4c(cc5c4CCCC5)C3=O)c2CO)cc(Nc2ccc(N3CCN(C4COC4)CC3)cn2)c1=O | enzyme activity, inhibitor | 0.1 µM | inhibition | 13%
O=c1[nH]c2ccccc2n1C1CCN(Cc2ccc(-c3[nH]c4cc5ncnc5cc4nc3-c3ccccc3)cc2)CC1 | cell-free assay | 0.5 µM | remaining signal | 95.2%
Cn1cncc1[C@](O)(COc1ccc(C#N)cc1-c1ccc(OC(F)(F)F)cc1)c1ccc(C#N)cc1 | cell-free assay, competition with immobilised ligand | 1 µM | remaining binding | 86%
